Test [1] in a line: In vitro inhibitory activity was determined against human whole blood. It counts as functional.
The subject of test [2] is Canis familiaris. The test can be described thus: Change in QTc were measured at 15 and 30 min after dosing of bolus at 3 mg/kg in dogs. It is filed as functional, Canis lupus familiaris. The essentials: (§1)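 Chloralose-anesthetized mongrel dogs (n = 2 or 3) given iv bolus over 2–5 min as solution in 60–80% PEG-200. QTc recorded at 15 and 30 min postdose as percent change from baseline per dog; values averaged, ΔQTc taken as maximal mean percent change (range given).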

Test [3] can be described thus: In vitro inhibition of […] induced TNF-alpha production in human whole blood (HWB). It counts as functional, tissue-based.
Test [4] addresses Voltage-gated inwardly rectifying potassium channel KCNH2 (Homo sapiens, UniProt Q12809).
Test [5] in a line: Ratio of lowest plasma concentration to measured over 30 min interval to 50% inhibition of LPS-induced TNF alpha production in human whole blood. It counts as functional.
The target of test [6] is 3',5'-cyclic-AMP phosphodiesterase 4A (Homo sapiens, UniProt P27815). The test can be described thus: In vitro inhibitory activity was determined against human Phosphodiesterase 4 isoform using a construct representing the common region of spliced variants expressed as a GST-fusion protein in Sf 9 cells. It is filed as cell-based. The method, boiled down: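 Human PDE4A, common-region construct of spliced variants expressed as GST-fusion in Sf9 cells; values mean ± SEM with n reported.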
3',5'-cyclic-AMP phosphodiesterase 4A, sequence (P27815 whole entry, looked up, stated change not applied, the tested form may be a part, canonical isoform): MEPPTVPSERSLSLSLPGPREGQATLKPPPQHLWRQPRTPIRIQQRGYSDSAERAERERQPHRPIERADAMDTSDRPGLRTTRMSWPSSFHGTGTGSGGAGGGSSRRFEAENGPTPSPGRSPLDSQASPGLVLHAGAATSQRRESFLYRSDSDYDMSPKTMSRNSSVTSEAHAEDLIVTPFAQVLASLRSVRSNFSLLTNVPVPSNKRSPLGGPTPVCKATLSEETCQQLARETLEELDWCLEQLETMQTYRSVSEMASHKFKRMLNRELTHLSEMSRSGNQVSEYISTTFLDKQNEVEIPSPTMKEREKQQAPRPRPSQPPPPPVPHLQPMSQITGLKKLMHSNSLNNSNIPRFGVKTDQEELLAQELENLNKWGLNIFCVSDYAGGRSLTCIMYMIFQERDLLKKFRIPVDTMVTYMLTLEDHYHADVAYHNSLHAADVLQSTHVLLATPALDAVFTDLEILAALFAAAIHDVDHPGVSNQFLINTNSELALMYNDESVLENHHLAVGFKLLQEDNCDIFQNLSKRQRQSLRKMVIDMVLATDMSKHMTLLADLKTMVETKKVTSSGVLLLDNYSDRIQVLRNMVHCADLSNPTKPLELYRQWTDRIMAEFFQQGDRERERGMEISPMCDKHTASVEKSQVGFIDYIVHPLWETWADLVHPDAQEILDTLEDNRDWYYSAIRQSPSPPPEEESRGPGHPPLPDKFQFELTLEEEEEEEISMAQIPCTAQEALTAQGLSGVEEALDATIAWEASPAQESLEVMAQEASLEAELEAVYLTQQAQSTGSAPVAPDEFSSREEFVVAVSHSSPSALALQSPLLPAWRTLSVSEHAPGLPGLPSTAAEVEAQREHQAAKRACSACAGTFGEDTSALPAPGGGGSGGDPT

The test system of test [7] is Canis familiaris. Kind of test: Range of plasma concentration measured between 2 and 30 min in dogs after intravenous bolus dosing at 3 mg/kg. It is filed as functional, organism-based. Further details: dose 3 mg/kg. As to conditions: Canis lupus familiaris. The method, boiled down: (§2)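 Anesthetized mongrel dogs, iv bolus (2–5 min) in 60–80% PEG-200; plasma drug levels measured by HPLC between 2 and 30 min after dosing, reported as range (±0.2 µM); data from n ≥ 2 dogs.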

The subject of test [8] is Canis familiaris. The test can be described thus: Change in QTc were measured at 15 and 30 min after dosing of bolus at 10 mg/kg in dogs. It is filed as functional, Canis lupus familiaris. The method, boiled down:
as §1

Test [9] deals with Canis familiaris. Kind of test: Range of plasma concentration measured between 2 and 30 min in dogs after intravenous bolus dosing at 10 mg/kg. Details: dose 10 mg/kg. As to conditions: Canis lupus familiaris. It is filed as functional, organism-based. The method, boiled down: as §2

The values below come from ChEMBL document CHEMBL1145790, “Optimization of a tertiary alcohol series of phosphodiesterase-4 (PDE4) inhibitors: structure-activity relationship related to PDE4 inhibition and human ether-a-go-go related gene potassium channel binding affinity” (J Med Chem, 2003).

pIC50, pKi: −log10 of the molar value.

Voltage-gated inwardly rectifying potassium channel KCNH2, sequence (Q12809 whole entry): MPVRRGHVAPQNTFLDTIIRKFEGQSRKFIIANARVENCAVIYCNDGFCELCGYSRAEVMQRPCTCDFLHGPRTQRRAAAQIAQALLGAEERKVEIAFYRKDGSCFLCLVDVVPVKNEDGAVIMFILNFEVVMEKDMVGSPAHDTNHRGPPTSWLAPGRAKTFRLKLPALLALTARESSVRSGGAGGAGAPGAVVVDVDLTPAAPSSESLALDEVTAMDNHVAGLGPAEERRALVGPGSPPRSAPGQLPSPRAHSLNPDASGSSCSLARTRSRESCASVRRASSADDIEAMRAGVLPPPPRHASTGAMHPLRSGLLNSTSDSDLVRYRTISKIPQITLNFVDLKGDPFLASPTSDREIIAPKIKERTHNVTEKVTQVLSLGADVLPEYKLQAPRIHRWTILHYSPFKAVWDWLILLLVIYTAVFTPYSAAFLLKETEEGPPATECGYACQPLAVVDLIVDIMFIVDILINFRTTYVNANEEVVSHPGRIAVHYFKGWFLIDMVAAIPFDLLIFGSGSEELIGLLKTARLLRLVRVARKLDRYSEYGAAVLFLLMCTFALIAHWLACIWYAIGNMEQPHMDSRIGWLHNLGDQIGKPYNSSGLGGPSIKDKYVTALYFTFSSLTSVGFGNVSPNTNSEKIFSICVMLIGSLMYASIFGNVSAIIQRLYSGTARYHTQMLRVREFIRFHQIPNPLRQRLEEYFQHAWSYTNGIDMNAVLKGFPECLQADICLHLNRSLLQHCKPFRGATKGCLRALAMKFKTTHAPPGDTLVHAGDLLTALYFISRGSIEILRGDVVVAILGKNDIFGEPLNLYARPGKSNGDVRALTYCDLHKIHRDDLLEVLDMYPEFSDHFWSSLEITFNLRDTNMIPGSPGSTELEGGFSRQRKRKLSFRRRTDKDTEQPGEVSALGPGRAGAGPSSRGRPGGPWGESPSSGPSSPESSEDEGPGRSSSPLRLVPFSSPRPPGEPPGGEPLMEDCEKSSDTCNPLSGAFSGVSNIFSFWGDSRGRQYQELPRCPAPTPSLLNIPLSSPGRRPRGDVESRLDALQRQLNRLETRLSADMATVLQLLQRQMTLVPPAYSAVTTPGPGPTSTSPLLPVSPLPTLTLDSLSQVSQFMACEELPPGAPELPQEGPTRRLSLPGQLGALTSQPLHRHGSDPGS

As a reminder, the pIC50 is the negative decadic logarithm of the IC50, by convention in mol/L. Low values mean a high IC50, high ones a low IC50. In general, pKi refers to −log10 of the Ki, conventionally taken in molar units. Read a low pKi as a high Ki. For `CC(O)(c1ccccc1)c1ccc(C(Cc2cc[n+]([O-])cc2)c2ccc(OC(F)F)c(OC(F)F)c2)cn1` (stereo unspecified), the pIC50 in test [1] is 6.80; in [3] (Homo sapiens, Blood), 6.80; in [6], 8.68. For the same molecule, the Change in the test on Canis familiaris [2] was 8.9%. For the same molecule, the pKi in [4] was 5.93. Moreover, in test [5], the “Ratio plasma concentration/IC50” value is recorded as 12.5. Besides, in the test with Canis familiaris [7], the Plasma concentration amounted to 5 µM.

In the case of `CC(C)(O)c1ccc(C(Cc2cc[n+]([O-])cc2)c2ccc(OC(F)F)c(OC3CCC3)c2)cc1` (racemic), the pIC50 was 6.59 in test [3] (Homo sapiens, Blood) and 8.80 in test [6]. Further, the pKi in test [4] is 4.65.

On to `[O-][n+]1cccc(C[C@H](c2ccc(OC(F)F)c(OC3CC3)c2)c2cnc(C(O)(C(F)(F)F)C(F)(F)F)s2)c1`, for which the pIC50 was 5.58 in test [3] (Homo sapiens, Blood) and 7.32 in test [6]. Moreover, the negative-log Ki (pKi) in [4] is 4.41.

On to `COc1ccc([C@H](Cc2ccncc2)c2ccccc2)cc1OC1CCCC1` [CDP840], for which the pIC50 in test [3] (Homo sapiens, Blood) is 4.79; in test [6] it was 8.37.

`CC(C)(O)c1ccc(C(Cc2cc[n+]([O-])cc2)c2ccc(OC(F)F)c(OC3CC3)c2)cn1` (single isomer, unassigned; (+)): the values for the negative logarithm of the IC50 (pIC50) in test [3] and in test [6] were 7.22 and 8.92, respectively.

Consider `CC(C)(O)c1ccc(C(Cc2cc[n+]([O-])cc2)c2ccc(OC(F)F)c(OC(F)F)c2)cn1` (single isomer, unassigned; (-)), for which the results for the pIC50 in test [3] and in test [6] were 6.19 and 7.46, respectively. This molecule showed a pKi in test [4] of 4.64.

With `CC(C)(O)c1ncc(C(Cc2cc[n+]([O-])cc2)c2ccc(OC(F)F)c(OC3CCC3)c2)s1` (stereo unspecified), the Change in the test on Canis familiaris [8] was 2.9%. In addition, the Plasma concentration with Canis familiaris [9] turned out to be 10 µM. In addition, the negative logarithm of the IC50 (pIC50) is 7.00 in [1]; 7.05 in test [3] (Homo sapiens, Blood); 9.30 in [6]. In [4], this molecule showed a pKi of 4.23. Also, in [5], the “Ratio plasma concentration/IC50” value came out at 40.

As for `CC(C)(O)c1ccc(C(Cc2ccc[n+]([O-])c2)c2ccc(OC(F)F)c(OC3CC3)c2)cn1` (single isomer, unassigned; (+)2d), the pIC50 is 6.70 in [3] and 8.68 in [6]. In test [4], this molecule had a pKi of 4.37.

In the case of `CC(C)(O)c1ccc(C(Cc2cc[n+]([O-])cc2)c2ccc(OC(F)F)c(OC3CC3)c2)cn1` (single isomer, unassigned; (-)), the negative-log IC50 (pIC50) in test [3] was 5.45; in test [6] it was 7.26.

On to `CC(C)(O)c1ccc(C(Cc2cc[n+]([O-])cc2)c2ccc(OC(F)F)c(OC3CCC3)c2)cn1` (stereo unspecified), for which the negative-log IC50 (pIC50) in [3] (Homo sapiens, Blood) was 6.92; in test [6], 9.00. This molecule also gave a pKi in [4] of 4.60.

Regarding `CC(C)(O)c1ccc(C(Cc2ccc[n+]([O-])c2)c2ccc(OC(F)F)c(OC3CC3)c2)cn1` (single isomer, unassigned; (-)2d), the results for the pIC50 in test [3] and in test [6] were 4.75 and 6.48, respectively. For the same molecule, the pKi in [4] was 4.35.

Take `[O-][n+]1ccc(CC(c2ccc(OC(F)F)c(OC3CC3)c2)c2cnc(C(O)(C(F)(F)F)C(F)(F)F)s2)cc1` (racemic): the negative logarithm of the IC50 (pIC50) was 7.70 in [3] (Homo sapiens, Blood) and 9.40 in test [6].

In the case of `O=c1[nH]c2c(O)ccc(CCNCCS(=O)(=O)CCCOCCc3ccccc3)c2s1` [SIBENADET], the pIC50 in [3] (Homo sapiens, Blood) is 4.74; in test [6], 7.42.

For `[O-][n+]1ccc(CC(c2ccc(OC(F)F)c(OC3CCC3)c2)c2cnc(C(O)(C(F)(F)F)C(F)(F)F)s2)cc1` (racemic), the pIC50 was 7.70 in [3] (Homo sapiens, Blood) and 9.10 in [6]. Also, the pKi in [4] was 4.42.

In the test with Canis familiaris [8], `[O-][n+]1cccc(C[C@@H](c2ccc(OC(F)F)c(OC3CC3)c2)c2cnc(C(O)(C(F)(F)F)C(F)(F)F)s2)c1` displayed a Change of 3%. In addition, the Plasma concentration in the test with Canis familiaris [9] was 25 µM. Besides, the pIC50 in [1] is 7.05; in test [3] (Homo sapiens, Blood), 7.05; in [6], 9.30. In test [4], this molecule had a negative-log Ki (pKi) of 4.21. For the same molecule, the “Ratio plasma concentration/IC50” value in test [5] was 211.

As for `CC(C)(O)c1ccc(C(Cc2cc[n+]([O-])cc2)c2ccc(OC(F)F)c(OC(F)F)c2)cn1` (stereo in doubt; 2a(+)), the pIC50 in test [3] is 5.05; in [6], 6.28. This molecule also gave a negative logarithm of the Ki (pKi) in [4] of 4.60.

On to `CC(C)(O)c1ccc(C(CC2=CCC(=O)N=C2)c2ccc(OC(F)F)c(OC3CC3)c2)cn1` (single isomer, unassigned; (+)), for which, in test [3] (Homo sapiens, Blood), the pIC50 is 7.22.
